Drawing on ChEMBL document CHEMBL3792374, “Discovery of a ring-opened derivative of 3-n-butylphthalide bearing NO/H2S-donating moieties as a potential anti-ischemic stroke agent” (Eur J Med Chem, 2016), this text covers Activity and inhibition for one compound.

Series [1] relates to Rattus norvegicus. Nature of the series: Antioxidant activity in Sprague-Dawley rat brain tissue model of transient middle cerebral artery occlusion stroke model assessed as increase in superoxide dismutase levels per mg of protein at 80 mg/kg […] measured 24 hrs after reperfusion by nitroblue tetrazolium assay relative to control. In kind it is functional.
The nature of series [2]: Induction of nitric oxide release in potassium phosphate buffer at pH 7.4 at 0.1 mM after 75 mins by Griess assay. In kind it is physicochemical. The conditions noted are these: pH 7.4, 1.25 h, 100 µM. Summed up:
(§1)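 Compound (0.1 mM) in PBS pH 7.4 containing 2% DMSO and 5.0 mM L-cysteine was held at 37 °C for 15–300 min. Samples were taken every 15 min up to 120 min, then every 30 min. Each sample was reacted with Griess reagent for 10 min at 37 °C and absorbance read at 540 nm. Nitrite was quantified from a nitrite standard curve. Means reported; intra-group variation <10%.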
(In general: Griess reagent forms a coloured azo dye with nitrite.)

Series [3] in a line: Induction of nitric oxide release in potassium phosphate buffer at pH 7.4 at 0.1 mM after 105 mins by Griess assay. The conditions noted are these: pH 7.4, 1.75 h, 100 µM. The series is classed as physicochemical. Summed up:
as §1

Series [4] has as its system Liver. Description: Induction of hydrogen sulfide release in rat liver homogenate at 100 uM after 60 mins by microplate reader method (reference value: 1.03 to 1.21%). In kind it is functional, tissue-based. The gist of the method: (§2)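 Compound was incubated at 37 °C for 0–90 min with fresh rat liver homogenate. The reaction was stopped with 1% zinc acetate and 10% trichloroacetic acid. N,N-dimethyl-p-phenylenediamine sulfate in 7.2 M HCl and FeCl3 in 1.2 M HCl were added, and absorbance was read at 670 nm after 10 min. Values were calculated against an NaHS standard curve as cumulative % conversion to H2S, n = 6.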

Series [5] can be described thus: Antiplatelet activity in rabbit platelet-rich plasma assessed as inhibition of ADP-induced platelet aggregation at 0.1 mM preincubated for 5 mins followed by addition of ADP measured within 5 mins by Borns turbidimetric method in presence of nitric oxide scavenger carboxy-PTIO. The conditions noted are these: Oryctolagus cuniculus. In kind it is functional. The gist of the method:
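Rabbit carotid blood was citrated (3.8%, 9:1). PRP was obtained at 500 g for 10 min and PPP at 3000 g for 10 min. PRP was preincubated in duplicate for 5 min at 37 °C with 0.1 mM compound, plus carboxy-PTIO or BSS where indicated. ADP was then added and maximal light transmission recorded within 5 min, within 3 h of blood collection. Inhibition % was calculated versus control. Mean ± SD of three independent experiments.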

Series [6] is described as follows: Induction of nitric oxide release in potassium phosphate buffer at pH 7.4 at 0.1 mM after 15 mins by Griess assay. In kind it is physicochemical. The conditions noted are these: pH 7.4, 0.25 h, 100 µM. Summed up: as §1
The subject of series [7] is Liver. Description: Induction of hydrogen sulfide release in rat liver homogenate at 100 uM after 15 mins by microplate reader method (reference value: 1.03 to 1.21%). The series is classed as functional, tissue-based. The gist of the method:
as §2

For series [8], the system named is Rattus norvegicus. Nature of the series: Neuroprotective activity in Sprague-Dawley rat model of transient middle cerebral artery occlusion stroke model assessed as neurological deficit at 80 mg/kg administered via oral gavage for 7 days after ischemia onset measured 24 hrs after middle cerebral artery occlusion by Longa's method. The series is classed as functional, organism-based. The conditions noted are these: in the assay text read “before ischemia onset” for “after ischemia onset”. Summed up: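 Male SD rats (280–320 g) received daily gavage for 7 days, with 0.5% CMC-Na as vehicle. Two hours after the last dose they underwent 2 h MCAO with reperfusion under chloral hydrate anesthesia; core temperature was held at 37 °C. Neurological deficit was scored blinded by Longa's method 24 h after reperfusion, between 10 and 11 a.m. Kruskal–Wallis test followed by Mann–Whitney U test.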

In series [9] the test system is Rattus norvegicus. Description: Neuroprotective activity in Sprague-Dawley rat model of transient middle cerebral artery occlusion stroke model assessed as reduction in infarct size at 380 mg/kg administered via oral gavage for 7 days […] measured 24 hrs after middle cerebral artery occlusion by TTC assay. In kind it is functional, organism-based. The gist of the method: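 Male SD rats (280–320 g), n=12/group, dosed by gavage in 0.5% CMC-Na daily for seven days; 2 h after last dose, anesthetized (chloral hydrate 300 mg/kg ip) and subjected to 2 h intraluminal MCAO then reperfusion. At 24 h post-reperfusion, brains (n=6) cut coronally at 2 mm, stained 2% TTC 30 min 37 °C, formalin-fixed; infarct area expressed as percent of whole brain; mean SD, ANOVA/Tukey.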

Series [10] relates to Rattus norvegicus. Nature of the series: Neuroprotective activity in Sprague-Dawley rat model of transient middle cerebral artery occlusion stroke model assessed as reduction in brain water content at 380 mg/kg administered via oral gavage for 7 days after ischemia onset measured 24 hrs after middle cerebral artery occlusion. The series is classed as functional, organism-based. The conditions noted are these: in the assay text read “before ischemia onset” for “after ischemia onset”. Summed up:
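Male SD rats were gavaged daily for 7 days, with 0.5% CMC-Na as vehicle, then underwent 2 h MCAO with reperfusion. At 24 h after reperfusion the ischemic hemisphere was weighed wet, dried at 100 °C for 24 h and reweighed. Water content was calculated as (wet − dry)/wet × 100%. Mean ± SD, n = 6, ANOVA/Tukey.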

Structures are written as SMILES. The source made the active and inactive calls. The rule behind the calls is not given here.

For orientation: inhibition means how much of the control response was suppressed. For the compound `CCCCC(OC(=O)CN1CCN(CCCCCOc2ccc(-c3cc(=S)ss3)cc2)CC1)c1ccccc1C(=O)Oc1ccc(/C=C/C(=O)OCCO[N+](=O)[O-])cc1OC` (racemic), the Activity is 23.07% in [1]; 8.48 µM in series [2]; 9.63 µM in series [3]; 4.25% in series [4]; 3.16 µM in series [6]; 2.83% in [7]. The inhibition at 100 µM in series [5] amounted to 29.1%. Besides, the outcome in [8] was inactive. Further, the result in series [9] and in [10] was Active.
